From paper PMC7723353 (Revista do Instituto de Medicina Tropical de São Paulo, 2020)
Blank lines part the entries; values can stand above or below the compound they belong to.

Columns and labels:
[1] = test system: Zika virus (clinical isolate, IMT17); test: Anti-ZIKV viral plaque reduction assay in Vero cells; type: cell-based; conditions: for EC50: 96 h, read-out: Anti-ZIKV activity EC50; for Selectivity index (SI): ratio between cytotoxicity and antiviral activity (CC50/EC50), Vero cells
Procedure, shortened: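 ZIKV clinical isolate IMT17 on Vero cells (1.5 × 10^5 cells/well, grown 24 h). Infection at 100 PFU/well for 1 h at 37 °C, 5% CO2, then PBS (pH 7.0) wash. Test compound at several concentrations in 2X MEM, 2% FBS, 50% high-viscosity CMC overlay. Ribavirin positive control; medium and DMSO controls. After 4 days, crystal violet stain; plaque counts give % inhibition, EC50 by non-linear regression; SI = CC50/EC50.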

[2] = Cytotoxicity by MTT assay in Vero cells; type: cell-based; conditions: African green monkey, Vero cells (African green monkey kidney)
Procedure, shortened: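 Vero cells at 2.7 × 10^5 cells/mL in MEM with 5% FBS, held 24 h at 37 °C, 5% CO2. Medium replaced by two-fold serial dilutions of test compound from DMSO stocks, or DMSO; medium-only cell controls. Incubation 4 days at 37 °C, then MTT (5 mg/mL solution) for 4 h. Formazan dissolved in DMSO, absorbance read at 540 nm. CC50 from % viability by regression.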

Structure (SMILES): CC(C)c1cc2c(cc1O)[C@@]1(C)CCC[C@@](C)(C=O)[C@@H]1CC2 [Compound 8, 18-oxoferruginol]
- EC90 ([1]; Zika virus, Vero): 20.8 ± 3.75 µM
- EC50 ([1]; Zika virus, Vero): 2.6 ± 0.07 µM
- Selectivity index (SI) [1]: 13.51
- CC50 at 4 days [2]: 35.1 ± 5.2 µM

- EC50 ([1]; Zika virus, Vero): 98.5 ± 6.46 µM
Structure (SMILES): NC(=O)c1ncn([C@@H]2O[C@H](CO)[C@@H](O)[C@H]2O)n1 [Ribavirin, reference compound]
- Selectivity index (SI) [1]: 26.25
- CC50 at 4 days [2]: 2590 µM
